These results are taken from ChEMBL document CHEMBL1139582, “Interaction of chiral MS-245 analogs at h5-HT6 receptors” (Bioorg Med Chem Lett, 2005).

In general, Ki refers to the equilibrium dissociation constant of an inhibitor or competing ligand from its target.

The experiment has as its target 5-hydroxytryptamine receptor 6 (Homo sapiens, UniProt P50406). The experiment can be described thus: Binding affinity against h5-HT6 receptor transiently expressed in HEK293 cells. It is filed as cell-based. In short, it runs like this: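 Harvested transfected cells 72 h post-transfection (medium changed at 24 h; dialyzed serum added 24 h later to remove 5-HT), washed in PBS pH 7.40, stored frozen at -80 °C. Competition binding at room temperature, 90 min, in 50 mM Tris-Cl, 10 mM MgCl2, 0.1 mM EDTA pH 7.40 with [3H]LSD 1 nM final; 10 µM clozapine defines nonspecific binding.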

Chain of 5-hydroxytryptamine receptor 6 (P50406 whole entry): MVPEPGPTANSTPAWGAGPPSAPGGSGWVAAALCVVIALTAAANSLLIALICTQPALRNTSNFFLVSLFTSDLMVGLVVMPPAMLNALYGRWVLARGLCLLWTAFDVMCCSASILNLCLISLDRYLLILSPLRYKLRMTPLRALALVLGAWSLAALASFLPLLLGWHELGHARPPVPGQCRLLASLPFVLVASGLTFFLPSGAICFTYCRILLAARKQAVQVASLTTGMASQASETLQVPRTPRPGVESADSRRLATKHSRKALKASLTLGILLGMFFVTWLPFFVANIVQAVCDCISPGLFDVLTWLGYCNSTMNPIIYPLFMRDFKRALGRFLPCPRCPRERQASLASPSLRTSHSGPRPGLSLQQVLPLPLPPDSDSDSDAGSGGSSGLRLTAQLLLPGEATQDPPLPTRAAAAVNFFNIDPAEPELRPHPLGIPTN

`CN1CCC[C@@H]1Cn1cc(Cc2ccccc2)c2ccccc21` yielded a Ki of 9.9 nM. `CN(C)CCc1cn(S(=O)(=O)c2ccccc2)c2ccccc12` showed a Ki of 4 nM. This Ki is about 2.5-fold lower than that of the compound before. The compound `c1ccc2c(C[C@H]3CCCN3)c[nH]c2c1` registered a Ki of 60 nM.

In turn, `CN1CCC[C@@H]1Cc1c[nH]c2ccccc12` returned a Ki of 640 nM. Compound `c1ccc2c(C[C@@H]3CCCN3)c[nH]c2c1` yielded an inhibition constant (Ki) of 2400 nM. As for `CN1CCC[C@H]1Cn1cc(Cc2ccccc2)c2ccccc21`, the Ki is 29 nM. `O=S(=O)(c1ccccc1)n1cc(C[C@H]2CCCN2)c2ccccc21` gave a Ki of 7.8 nM. Consider `CN1CCC[C@@H]1Cc1cn(S(=O)(=O)c2ccccc2)c2ccccc12`, for which the affinity, expressed as Ki, was 0.3 nM. Compound `CN1CCC[C@H]1Cc1c[nH]c2ccccc12` displayed an inhibitory constant (Ki) of 9.1 nM. Next, `O=S(=O)(c1ccccc1)n1cc(C[C@@H]2CCCN2)c2ccccc21`: 46 nM. Consider `CN1CCC[C@H]1Cc1cn(S(=O)(=O)c2ccccc2)c2ccccc12`, for which the Ki came out at 1.7 nM.
